Values belong to the compound of their own block, whether it stands above or below them.
Legend:
Rattus norvegicus [1] = species: Rattus norvegicus; assay: T/C value of compound was measured in rats which are untreated with phenobarbital (PB); type: functional
Summary of the method: (§1)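 Rats were given water (untreated) or 0.1% sodium phenobarbital drinking solution (PB-treated) for 8 days, then fasted overnight. Agent 1.25 mmol/kg ip, then ethanol 2.0 g/kg ip 1 h later; killed 1 h after ethanol. Blood acetaldehyde by head-space GC. The value is treated/saline-control blood acetaldehyde within the same pretreatment group.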

Rattus norvegicus [2] = species: Rattus norvegicus; assay: Blood AcH level of compound was measured in rats which are untreated with phenobarbital (PB); type: functional
Summary of the method: (§2)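 Male Sprague–Dawley rats kept 8 days on water (untreated) or 0.1% sodium phenobarbital solution (PB-treated), then fasted overnight. Test agent given at 1.25 mmol/kg ip 2 h before sacrifice, with ethanol at 2.0 g/kg ip 1 h later; saline controls. Cardiac blood was collected into 5 mM sodium azide and frozen, then acetaldehyde was read by head-space GC. Mean ± SE.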

Rattus norvegicus [3] = species: Rattus norvegicus; assay: T/C value of compound was measured in rats which are treated with phenobarbital (PB); type: functional; summary of the method: as §1
Rattus norvegicus [4] = species: Rattus norvegicus; assay: The enzymatic formation of propionaldehyde from compound on inhibition with rat liver microsomes in the presence of an NADPH (treated with phenobarbital (PB)); type: functional
Summary of the method: (§3)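 Liver microsomes (100000g pellet, KCl-washed) from PB-treated or naive rats, equivalent to 500 mg liver per flask. Incubated 30 min at 37 °C with 3 mM compound, pH 7.4 phosphate, NADP+ 2.0 mM, glucose 6-phosphate 2.5 mM, G6PDH, MgCl2, nicotinamide, and 30 mM semicarbazide. Six flasks were pooled, acidified with HClO4, and propiolaldehyde read by head-space GC from 3–5 determinations.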

Rattus norvegicus [5] = species: Rattus norvegicus; assay: Blood AcH level of compound was measured in rats which are treated with phenobarbital (PB); type: functional; summary of the method: as §2
Rattus norvegicus [6] = species: Rattus norvegicus; assay: The enzymatic formation of propionaldehyde from compound on inhibition with rat liver microsomes in the presence of an NADPH (untreated with phenobarbital (PB)); type: functional; summary of the method: as §3
[7] = molecular target: T1, Aldehyde dehydrogenase 1A1 (Rattus norvegicus) (UniProt P51647); assay: Percent inhibition of the enzyme […] was measured in rats which are treated with phenobarbital (PB); settings: concentration not given here
T1 sequence (whole entry): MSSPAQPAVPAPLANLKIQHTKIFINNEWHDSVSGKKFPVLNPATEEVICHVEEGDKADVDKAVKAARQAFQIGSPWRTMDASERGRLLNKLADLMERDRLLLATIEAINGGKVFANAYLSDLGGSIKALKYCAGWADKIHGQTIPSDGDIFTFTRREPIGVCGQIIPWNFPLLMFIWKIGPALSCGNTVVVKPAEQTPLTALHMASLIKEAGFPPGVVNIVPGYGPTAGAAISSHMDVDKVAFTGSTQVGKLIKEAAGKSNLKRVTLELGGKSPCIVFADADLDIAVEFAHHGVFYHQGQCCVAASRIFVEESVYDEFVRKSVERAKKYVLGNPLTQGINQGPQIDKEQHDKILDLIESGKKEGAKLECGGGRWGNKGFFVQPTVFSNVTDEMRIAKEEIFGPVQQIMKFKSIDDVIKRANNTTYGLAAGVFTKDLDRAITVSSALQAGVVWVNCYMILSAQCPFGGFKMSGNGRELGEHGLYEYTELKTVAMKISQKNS
Summary of the method: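 Male Sprague–Dawley rats pretreated 8 days with 0.1% sodium phenobarbital in drinking water, then fasted overnight. They received 1.25 mmol/kg ip 2 h before sacrifice and ethanol 2.0 g/kg ip at 1 h. Liver mitochondrial low-Km aldehyde dehydrogenase activity (nmol acetaldehyde oxidized/min/mg protein, Lowry protein) was compared with saline controls as % inhibition.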

Compound: C#CCOC
T/C (Rattus norvegicus [1]): 0.95
Blood AcH (Rattus norvegicus [2]): 10.6 µM
T/C (Rattus norvegicus [3]): 1.1
Propioaldehyde generated (Rattus norvegicus [4]): 0.05 µmol

Compound: C#CCOC(C)(C)C
T/C (Rattus norvegicus [1]): 1.77
Blood AcH (Rattus norvegicus [2]): 19.6 µM
Blood AcH (Rattus norvegicus [5]): 13.5 µM
T/C (Rattus norvegicus [3]): 1.78
Propioaldehyde generated (Rattus norvegicus [4]): 0.22 µmol

Compound: C#CCN(CC#C)CC#C
T/C (Rattus norvegicus [1]): 1.4
Blood AcH (Rattus norvegicus [2]): 15.4 µM
Blood AcH (Rattus norvegicus [5]): 144 µM
T/C (Rattus norvegicus [3]): 19
Propioaldehyde generated (Rattus norvegicus [6]): 0.25 µmol
Propioaldehyde generated (Rattus norvegicus [4]): 3.5 µmol

inhibition [7]: 44%
Compound: C#CC(OC)OC
T/C (Rattus norvegicus [1]): 0.95
Blood AcH (Rattus norvegicus [2]): 10.6 µM
Blood AcH (Rattus norvegicus [5]): 24.1 µM
T/C (Rattus norvegicus [3]): 3.17
Propioaldehyde generated (Rattus norvegicus [4]): 0.05 µmol

Compound: C#CCN(C)Cc1ccccc1 [PARGYLINE]
T/C (Rattus norvegicus [1]): 20.2
Blood AcH (Rattus norvegicus [2]): 224 µM
Blood AcH (Rattus norvegicus [5]): 247 µM
T/C (Rattus norvegicus [3]): 32.5
Propioaldehyde generated (Rattus norvegicus [6]): 0.61 µmol
Propioaldehyde generated (Rattus norvegicus [4]): 2.58 µmol

Compound: C#CCNCc1ccccc1 [N-BENZYLPROPARGYLAMINE]
T/C (Rattus norvegicus [1]): 18.3
Blood AcH (Rattus norvegicus [2]): 203 µM
Blood AcH (Rattus norvegicus [5]): 382 µM
T/C (Rattus norvegicus [3]): 50.3
Propioaldehyde generated (Rattus norvegicus [6]): 0.2 µmol
Propioaldehyde generated (Rattus norvegicus [4]): 1.16 µmol

Reference: ChEMBL document CHEMBL1121456, “Metabolic depropargylation and its relationship to aldehyde dehydrogenase inhibition in vivo” (1980)
